Measurements published in PMC5033713 (Neuron, 2016).

How the values were obtained:
Type in all cases: cell-based
GluA2WT = GluA2WT (Rattus norvegicus, UniProt P19491); details: for voltage dependence of current inhibition: GluA2WT receptor-mediated current; for Hill coefficient (nHill): GluA2WT, HEK293, 3 mM Glu co-application, −60 mV, 30 μM CTZ, logistic fit
GluA2Del = GluA2Del (Rattus norvegicus, UniProt P19491, C610A/DEL399-404/DEL566-584/E587D/G405E/N256E/N406D/N413Q/S585D/S586T/V397L, form not given); details: for voltage dependence of current inhibition: GluA2Del receptor-mediated current; for Hill coefficient (nHill): GluA2Del, HEK293, 3 mM Glu co-application, −60 mV, 30 μM CTZ, logistic fit
GluA2D519A = GluA2D519A (Rattus norvegicus, UniProt P19491, D540A); assay: Whole-cell patch-clamp, current inhibition of alanine mutant GluA2D519A
Procedure, shortened: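 Rat GluA2 D519A transiently expressed in HEK293 cells (Lipofectamine 2000). Whole-cell recording at −60 mV with piezo-driven theta-pipette fast solution exchange. 500 ms co-applications of 3 mM Glu with graded test compound concentrations, 30 μM CTZ present throughout, Glu alone as control. Logistic fits of normalized currents gave IC50 and nHill, n = 7 cells. IC50 also expressed relative to wild-type.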

GluA2F623A = GluA2F623A (Rattus norvegicus, UniProt P19491, F644A); assay: Whole-cell patch-clamp, current inhibition of alanine mutant GluA2F623A
GluA2 S615A = GluA2 S615A (Rattus norvegicus, UniProt P19491, S636A); assay: Whole-cell patch-clamp, current inhibition of alanine mutant S615A
GluA2 S788A = GluA2 S788A (Rattus norvegicus, UniProt P19491, S809A); assay: Whole-cell patch-clamp, current inhibition of alanine mutant S788A; details: S788 alanine substitution versus wild-type
Procedure, shortened: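 Alanine-substituted GluA2 transiently expressed in HEK293 cells. Whole-cell currents evoked by Glu via rapid theta-pipette solution exchange, co-applied with graded noncompetitive inhibitor concentrations. Normalized current concentration dependencies fitted with the logistic equation. Mutant IC50 expressed relative to the wild-type receptor value.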

SMILES | IC50 (GluA2WT) | voltage dependence of current inhibition (GluA2WT) | Hill coefficient (nHill) (GluA2WT) | voltage dependence of current inhibition (GluA2Del) | Hill coefficient (nHill) (GluA2Del) | IC50 (GluA2D519A) | nHill (GluA2D519A; D519A mutant, 3 mM Glu, −60 mV, 30 μM CTZ) | IC50 (GluA2F623A) | nHill (GluA2F623A; F623A mutant, 3 mM Glu, −60 mV, 30 μM CTZ) | change in IC50 value compared to wild-type (GluA2 S615A) | effect of substitution on inhibition (GluA2 S788A) | effect of substitution on inhibition (GluA2D519A; D519 alanine substitution versus wild-type) | change in IC50 value compared to wild-type (GluA2F623A; F623A mutant)
CNC(=O)N1N=C(c2ccc(N)cc2)c2cc3c(cc2CC1C)OCO3 (stereo not shown) [GYKI, GYKI 53655] | 14.5 ± 1.6 µM | voltage independent | 1.29 ± 0.08 | voltage independent | 1.29 ± 0.08 | 3.8 ± 0.58 µM | 1.58 ± 0.12 | 153 ± 8 µM | 1.18 ± 0.07 | two orders of magnitude increase | Reduced affinity | – | –
N#Cc1ccccc1-c1cc(-c2ccccn2)cn(-c2ccccc2)c1=O [PMP, perampanel] | 0.89 ± 0.07 µM | voltage independent | 1.08 ± 0.05 | voltage independent | 1.08 ± 0.04 | – | – | – | – | – | no appreciable effect | no appreciable effect | two orders of magnitude increase
